Active and inactive are the calls of the source. The calls are words filed in the database; no cut-off is given here.
Assays:
[1] = Apparent permeability from basolateral to apical side in MDCK cells; assay type: ADME, cell-based, Canis lupus familiaris; details: dog
Summary of the method: (§1)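 Apparent permeability measured in MDCK cell monolayers, apical→basolateral and basolateral→apical directions, three biological replicates.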

[2] = Apparent permeability from apical to basolateral side in MDCK cells; assay type: ADME, cell-based, Canis lupus familiaris; details: dog; summary of the method: as §1
[3] = Selectivity index, ratio of CC50 for human HeLa cells to EC50 for Ebolavirus H. sapiens-wt/1995/Kikwit-9510621 infected in human HeLa cells; assay type: toxicity, cell-based; details: read-out: Ratio CC50/EC50
[4] = system: Ebolavirus; assay: Antiviral activity against Ebolavirus H. sapiens-wt/1995/Kikwit-9510621 infected in human HeLa cells assessed as inhibition of viral infection pretreated for 2 hrs followed by viral infection and measured after 48 hrs by EboV GP immunostaining based high content imaging analysis; assay type: functional, organism-based
[5] = Cytotoxicity against human HeLa cells after 2 hrs by high content imaging analysis; assay type: cell-based
[6] = system: Ebolavirus; assay: Antiviral activity against Ebolavirus infected in mouse assessed as protection against viral infection at 60 mg/kg/day relative to control; assay type: functional
[7] = system: Ebolavirus; assay: Antiviral activity against Ebolavirus; assay type: functional, organism-based; details: Orthoebolavirus
[8] = system: Ebolavirus; assay: Antiviral activity against Ebolavirus infected in monkey assessed as protection against viral infection at 3.3 mg/kg/day relative to control; assay type: functional
[9] = target: Cathepsin B (Homo sapiens) (UniProt P07858); assay: Inhibition of cathepsin B activity in human HeLa cells at 0.01 uM after 12 hrs by magic red substrate based fluorescence assay; assay type: cell-based
Summary of the method: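 HeLa cells were exposed to compound for 12 h, then given the Magic Red cathepsin B peptide reporter, washed, and imaged at Ex/Em 590/630. Total intensity and average area of red fluorescence were scored by high-content analysis. Eight wells per point, about 3000 cells/well, mean ± SD, three independent experiments.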

[10] = system: HeLa; assay: Induction of lysosomotropism in human HeLa cells infected with Ebolavirus assessed as increase in fluorescence intensity of acid compartments at 0.01 uM for 1 hr by Lysosensor DND189 staining based assay; assay type: functional, cell-based
Summary of the method: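 HeLa cells were pretreated 1 h with compound (Bafilomycin A1 at 0.01 μM as acidification control), then stained with LysoSensor DND 189 for 10 min and washed. Live imaging at Ex/Em 443/505 nm. Fluorescence intensity per area was quantified by image analysis. Eight wells per point, about 3000 cells/well, mean ± SD, three independent experiments.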

[11] = system: HeLa; assay: Induction of lysosomotropism in human HeLa cells infected with Ebolavirus assessed as expansion of acid compartments at 0.01 uM for 2 hrs by acridine orange staining based assay; assay type: functional, cell-based
Summary of the method: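 HeLa cells pretreated 2 h, then acridine orange for 30 min, washed and imaged. Total intensity and average area of acridine orange fluorescence quantified by high-content imaging. Mean ± SD of 8 wells, about 3000 cells each, three independent experiments.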

[12] = Orthoebolavirus, H. sapiens-wt/1995/Kikwit-9510621, HeLa
[13] = Orthoebolavirus, H. sapiens-wt/1995/Kikwit-9510621, HeLa, read-out: EC50

CC(C)NCC(O)COc1cccc2ccccc12 (centres undefined) [PROPRANOLOL]
Papp B→A [1]: 41.6 to 42.9 ×10⁻⁶ cm/s
Papp A→B [2]: 37.7 to 39 ×10⁻⁶ cm/s

OC(CNc1ccnc2c1ccc1c2ccc2c(NCCN3CCOCC3)ccnc21)CN1CCOCC1 (centres undefined)
selectivity ratio [3]: > 16.7
EC90 [4, 12]: 3.5 µM
EC50 [4, 13]: 0.6 µM
CC50 at 2 h [5]: > 10 µM

COc1cc2nc(N3CCN(C(=O)c4ccco4)CC3)nc(N)c2cc1OC [PRAZOSIN]
Papp B→A [1]: 48.6 to 58.9 ×10⁻⁶ cm/s
Papp A→B [2]: 27.6 to 30 ×10⁻⁶ cm/s

CCN(CC)CCCNc1ccnc2cccnc12
EC50 [4, 13]: 10 µM

CCN(CC)CCCC(C)Nc1ccnc2cccnc12 (centres undefined)
EC50 [4, 13]: 10 µM

CN(C)CCOc1ccc(/C(=C(/CCCl)c2ccccc2)c2ccccc2)cc1 [TOREMIFENE]
Activity [6]: 50%
EC50 [7]: 0.97 to 1.73 µM

NCCCNc1ccnc2c1ccc1c2ccc2c(NCCCN)ccnc21
selectivity ratio [3]: > 1
EC90 [4, 12]: 20.5 µM
EC50 [4, 13]: 10 µM
CC50 at 2 h [5]: > 10 µM

c1cc(NCCCN2CCOCC2)c2nccc(NCCCN3CCOCC3)c2n1
EC50 [4, 13]: 10 µM

CCC(CC)COC(=O)[C@H](C)N[P@](=O)(OC[C@H]1O[C@@](C#N)(c2ccc3c(N)ncnn23)[C@H](O)[C@@H]1O)Oc1ccccc1
Activity [8]: 100%
EC50 [7]: 0.06 to 0.14 µM

Clc1ccc2c(NCCCCNc3ccnc4cccnc34)ccnc2c1
selectivity ratio [3]: > 8.7
EC90 [4, 12]: 13 µM
EC50 [4, 13]: 2.87 µM
CC50 at 2 h [5]: > 25 µM

c1cc(NCCN2CCOCC2)c2nccc(NCCN3CCOCC3)c2n1
EC50 [4]: Not Active
CC50 at 2 h [5]: > 25 µM

CO/C1=C\C(C)=C\[C@@H](C)[C@@H](O)[C@@H](C)C/C(C)=C/C=C/[C@H](OC)[C@@H]([C@@H](C)[C@@H](O)[C@H](C)[C@@]2(O)C[C@@H](O)[C@H](C)[C@@H](C(C)C)O2)OC1=O
inhibition [9]: Active
Activity [10]: Active
Activity [11]: inactive

c1cnc2c(NCCCN3CCOCC3)ccnc2c1
EC50 [4]: Not Active
